From ChEMBL document CHEMBL4033799, “Stable and Long-Lasting, Novel Bicyclic Peptide Plasma Kallikrein Inhibitors for the Treatment of Diabetic Macular Edema” (J Med Chem, 2018) come the findings set out here.

Data set [1] relates to Rattus norvegicus. As to the kind of experiment: Antiinflammatory activity in Sprague-Dawley rat carrageenan-induced paw edema model assessed as inhibition of paw edema AUC (0 to 2 hrs) at 10 to 30 mg/kg, ip pretreated for 15 mins followed by carrageenan challenge. The class given is functional, organism-based. In a few lines:
(§1)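 Male Sprague-Dawley rats received peptide IP (30, 10 or 3 mg/kg), or indomethacin IP at 5 mg/kg, 15 min before subplantar carrageenan. Paw volume was followed over time against a vehicle group.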
(In general: Carrageenan injected into the paw causes an acute inflammation.)

A further data set has as its target Coagulation factor X (Homo sapiens, UniProt P00742). Put plainly: Inhibition of recombinant human C-terminal 10His-tagged factor Xa (24 to 488 residues) expressed in baculovirus derived insect sf21 cells using fluorogenic Mca-RPKPVE-Nval-WRK(Dnp)-NH2 peptide as substrate by fluorescence based assay. In a few lines:
(§2)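 Human serine proteases were assayed with substrates and conditions set by each supplier's recommendations. Peptides were first screened at 50 μM. Where inhibition was detected, Ki was determined from activity across peptide concentrations using a tight-binding rate equation.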

The next data set has as its target T1, Cathepsin G (Homo sapiens, UniProt P08311).
T1 sequence (P08311 whole entry): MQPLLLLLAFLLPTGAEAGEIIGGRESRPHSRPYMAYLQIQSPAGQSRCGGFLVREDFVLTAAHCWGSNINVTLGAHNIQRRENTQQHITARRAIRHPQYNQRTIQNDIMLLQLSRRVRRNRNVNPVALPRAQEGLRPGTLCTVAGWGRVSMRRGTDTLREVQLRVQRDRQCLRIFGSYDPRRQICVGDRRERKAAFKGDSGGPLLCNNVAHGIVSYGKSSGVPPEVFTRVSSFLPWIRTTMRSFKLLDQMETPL
As to the kind of experiment: Inhibition of recombinant human Cathepsin-G. The method in brief:
(§3)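 Panel of human serine proteases. Substrates and assay conditions followed each supplier's recommendations. Peptides were first screened at 50 μM. Where inhibition was detectable, hydrolytic activity was measured across a range of peptide concentrations. Ki was obtained by fitting to the tight-binding inhibitor rate equation.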

The species entered for the next data set is Oryctolagus cuniculus. As to the kind of experiment: Inhibition of plasma kallikrein in rabbit plasma using HMWK as substrate assessed as suppression of kaolin-activated protein induced bradykinin release at 2 uM preincubated for 15 mins followed by substrate addition measured after 15 min by ELISA. On the technique in general: ELISA stands for enzyme-linked immunosorbent assay.

For a further data set, the target named is Kallikrein-6 (Homo sapiens, UniProt Q92876). As to the kind of experiment: Inhibition of recombinant human C-terminal His-tagged KLK6 isoform 1 (1 to 244 residues) expressed in HEK293 cells using fluorogenic Boc-QARAMC peptide as substrate by fluorescence based assay. In a few lines: as §2
The subject of data set [2] is Rattus norvegicus. As to the kind of experiment: Antiinflammatory activity in ip dosed Sprague-Dawley rat carrageenan-induced paw edema model assessed as inhibition of edema pretreated for 15 mins followed by carrageenan challenge measured up to 6 hrs. The class given is functional, organism-based. The method in brief: as §1
The target in data set [3] is T2, Complement C1s subcomponent (Homo sapiens, UniProt P09871).
T2 sequence (P09871 whole entry): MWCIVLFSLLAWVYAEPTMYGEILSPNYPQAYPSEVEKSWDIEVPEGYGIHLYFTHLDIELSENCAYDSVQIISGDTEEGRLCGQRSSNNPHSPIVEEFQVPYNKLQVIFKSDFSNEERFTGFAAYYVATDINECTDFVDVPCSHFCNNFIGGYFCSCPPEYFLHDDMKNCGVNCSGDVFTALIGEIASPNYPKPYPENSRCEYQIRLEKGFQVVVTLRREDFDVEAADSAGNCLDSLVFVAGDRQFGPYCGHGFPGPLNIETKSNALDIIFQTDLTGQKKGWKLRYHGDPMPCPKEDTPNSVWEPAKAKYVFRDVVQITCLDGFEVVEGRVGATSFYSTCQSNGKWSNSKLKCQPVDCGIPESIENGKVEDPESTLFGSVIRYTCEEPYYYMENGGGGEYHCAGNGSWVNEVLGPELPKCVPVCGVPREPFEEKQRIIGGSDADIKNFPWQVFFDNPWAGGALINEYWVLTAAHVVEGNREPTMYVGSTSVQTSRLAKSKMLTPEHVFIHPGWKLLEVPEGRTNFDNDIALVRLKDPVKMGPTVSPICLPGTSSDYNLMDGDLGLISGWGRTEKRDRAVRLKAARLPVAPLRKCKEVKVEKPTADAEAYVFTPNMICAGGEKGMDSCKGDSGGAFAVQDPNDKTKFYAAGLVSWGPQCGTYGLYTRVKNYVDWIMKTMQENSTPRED
As to the kind of experiment: Inhibition of recombinant human C-terminal 6His-tagged complement component C1s (1 to 688 residues) expressed in mouse NS0 cells using fluorogenic Z-Lys-SBzl peptide as substrate after 5 mins by fluorescence based assay. In a few lines:
as §2

The target of the next data set is Prothrombin (Homo sapiens, UniProt P00734). As to the kind of experiment: Inhibition of recombinant human alpha thrombin using fluorogenic peptide as substrate by fluorescence based assay. The method in brief: as §3
The subject of another data set is Mus musculus. As to the kind of experiment: Antidiabetic activity in STZ-induced diabetic C57BL/6J mouse model assessed as reduction in retinal vascular permeability at 100 ug administered 4 times via ivt measured at 8 weeks post diabetes onset relative to control. The format is functional. In a few lines: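 Diabetes was induced with STZ in male C57BL/6J mice. Peptide was given as repeated intravitreal injections (4 × 100 μg). Retinal permeability was read as FITC-BSA extravasation 8 weeks after diabetes onset and compared with vehicle-treated diabetic mice. The anti-VEGFR2 antibody DC101 (6.2 μg/eye, single dose) served as positive control.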

Data set [4] has as its system Rattus norvegicus. As to the kind of experiment: Antiinflammatory activity in Sprague-Dawley rat assessed as inhibition carrageenan-induced paw edema at 30 mg/kg, ip pretreated for 15 mins followed by carrageenan challenge measured at 1 hr post carrageenan challenge. The format is functional. In a few lines:
as §1

In data set [5] the test system is Plasma. As to the kind of experiment: Anti-coagulating activity in factor 8-deficient human plasma assessed as increase in coagulation time at 10 uM by aPTT assay. The class given is functional. The method in brief:
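Clotting time measured on a coagulation analyzer using actin FS, 0.025 M CaCl2, FVIII-deficient human plasma and Owren's Veronal Buffer pH 7.35, run per the manufacturer's instructions. Peptide tested from zero (vehicle) up to 10 μM. Each point is the mean ± SD of triplicates.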

In data set [6] the test system is Rattus norvegicus. As to the kind of experiment: Antiinflammatory activity in Sprague-Dawley rat assessed as inhibition carrageenan-induced paw edema at 30 mg/kg, ip pretreated for 15 mins followed by carrageenan challenge measured at 4 hrs post carrageenan challenge. The class given is functional. In a few lines: as §1
Data set [7] deals with Rattus norvegicus. As to the kind of experiment: Antidiabetic activity in STZ-induced diabetic Brown-Norway rat model assessed as reduction in retinal vascular leakage at 100 ug/eye administered via ivt measured at 4 weeks post diabetes onset relative to control. The class given is functional. The method in brief: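 Diabetes was induced with STZ in male Brown-Norway rats. Peptide was given intravitreally at 100 μg/eye. Retinal vascular permeability was read as FITC-BSA extravasation 4 weeks after diabetes onset and compared with vehicle-treated diabetic rats. A soluble VEGF-trap served as positive control.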

The test system of data set [8] is Rattus norvegicus. As to the kind of experiment: Antiinflammatory activity in Sprague-Dawley rat assessed as inhibition carrageenan-induced paw edema at 30 mg/kg, ip pretreated for 15 mins followed by carrageenan challenge measured at 2 hrs post carrageenan challenge. The format is functional. In a few lines: as §1
For data set [9], the system named is Plasma. As to the kind of experiment: Stability in rat plasma at 50 uM incubated for 2 days by MALDI-TOF analysis. To be noted: 48 h. The format is ADME, cell-free. The method in brief:
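Qualitative stability test. 1 mM DMSO stock diluted into citrated rat plasma to 50 μM and held at 37 °C for up to 2 days. Aliquots at time points quenched in 1:1 acetonitrile/methanol and centrifuged. Supernatant mixed with 30 mM ammonium bicarbonate. Parent mass and protease metabolites detected by MALDI-TOF.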

For data set [10], the target named is Plasma kallikrein (Rattus norvegicus, UniProt P14272). Put plainly: Inhibition of recombinant Sprague-Dawley rat plasma kallikrein using fluorogenic H-Pro-Phe-Arg-AMC peptide as substrate preincubated for 15 mins followed by substrate addition measured by fluorescence-based assay. To be noted: read-out: Ki(app).
The target of data set [11] is Plasma kallikrein (Homo sapiens, UniProt P03952). As to the kind of experiment: Inhibition of human plasma kallikrein using fluorogenic H-Pro-Phe-Arg-AMC peptide as substrate preincubated for 15 mins followed by substrate addition measured by fluorescence-based assay. To be noted: read-out: Ki(app).
The nature of data set [12]: Aqueous solubility of the compound in buffer. The format is physicochemical.

Molecules are shown by their SMILES. The source made the active and inactive calls. No cut-off for these calls is given here. *1 amine or outer side, *2 acyl side, *3 side chain or, on linkers, in order; H or OH if unused. Where a SMILES comes first, the peptide text is derived from it. Bridges are numbered along the chain shown (N, C = ends). TBMB = c1c(C[*:1])cc(C[*:3])cc1C[*:2] Where only a bound is given, the exact number is not on record here.

For the compound `CC(=O)N[C@H]1CSCc2cc3cc(c2)CSC[C@@H](NC(=O)[C@H](CCCCNC(=N)N)NC(=O)[C@H](Cc2ccc(O)cc2)NC(=O)C2CCN2C(=O)[C@H](Cc2ccccc2)NC(=O)[C@H](CO)NC1=O)C(=O)N[C@@H](C)CN[C@@H](Cc1cnc[nH]1)C(=O)N[C@@H](CCC(N)=O)C(=O)N[C@@H](CC(=O)O)C(=O)N[C@@H](CC(C)C)C(=O)N[C@H](C(=O)O)CSC3` (stereo partly drawn), the inhibition result in the data set on Rattus norvegicus [1] is “Active”. Also, the Ki (on Coagulation factor X; on Cathepsin G; on Kallikrein-6; in data set [3]; on Prothrombin) was over 50 µM throughout. Besides, the inhibition result in the data set listed under Oryctolagus cuniculus and in the data set on Mus musculus was “inactive” each time. In addition, the inhibition result in the data set on Rattus norvegicus [2] is “Dose-dependent effect”.
With `CC(=O)N[C@H]1CSCc2cc3cc(c2)CSC[C@H](NC(=O)[C@H](CCCCNC(=N)N)NC(=O)[C@H](Cc2ccc(O)cc2)NC(=O)[C@@H]2CCN2C(=O)[C@H](Cc2ccccc2)NC(=O)[C@H](CO)NC1=O)C(=O)N[C@@H](C)CN[C@@H](Cc1cnc[nH]1)C(=O)N[C@@H](CCC(N)=O)C(=O)N[C@@H](CC(=O)O)C(=O)N[C@@H](CC(C)C)C(=O)N[C@H](C(=O)O)CSC3`, the inhibition in vivo at 30 mg/kg was 90% with Rattus norvegicus [4], 32% in the data set on Rattus norvegicus [6] and 52% in the data set with Rattus norvegicus [8]. For the same compound, the Activity with Plasma [5] came to 15%. For the same compound, the “inhibition (INH)” value in the data set on Rattus norvegicus [7] came to 30%.
With `CC(C)C[C@@H]1NC(=O)[C@@H]2CCCN2C(=O)[C@H](C)NC(=O)[C@H](CC(=O)O)NC(=O)[C@H](Cc2c[nH]c3ccccc23)NC(=O)[C@@H]2CCCN2C(=O)[C@@H]2CSCc3cc(cc(c3)CSC[C@@H](C(=O)N[C@@H](C)C(=O)O)NC1=O)CSC[C@H](NC(=O)[C@H](C)N)C(=O)N[C@@H](CC(N)=O)C(=O)N[C@@H]([C@@H](C)O)C(=O)N[C@@H](Cc1c[nH]c3ccccc13)C(=O)N[C@@H](CC(N)=O)C(=O)N1CCC[C@H]1C(=O)N[C@@H](Cc1c[nH]c3ccccc13)C(=O)N2` (H-ACNTWNPWCPWDAPLCA-OH; linker 2-9-16 via TBMB), the Stability entry in the data set on Plasma [9] is listed as “Unstable”. Besides, the Ki at Plasma kallikrein [10] was 0.4 nM; on Plasma kallikrein [11], 2.3 nM. Further, the solubility entry in [12] was “Insoluble”.

As usually defined, the inhibition in vivo is how much of the control response was suppressed.
